# Source: ChEMBL document CHEMBL1122273, “5-sulfamoylorthanilic acids, a sulfonamide series with salidiuretic activity” (J Med Chem, 1983)
# What was measured:
# [1] = Partion coefficient in octanol/H2O system at pH=7; type: physicochemical
# Summary of the method: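 Partition between octanol and Britton-Robinson buffer, measured across pH 0–13; value read at pH 7.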
# [2] = Solubility of compound in water was determined; type: physicochemical; conditions: buffer
# Canis familiaris [3] = assay: Saluretic activity in the dog measured as concentration of Na+ in urinary excretion (2 animals/dose) at (dose 0.1 mg/Kg, perorally); type: functional, Canis lupus familiaris, Urine
# Summary of the method: (§1)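 Male beagles trained to rest on a table and to accept stomach tube and catheter. Food withdrawn 24 h before, tap water ad libitum. Bladder emptied by catheter, then 20 mL/kg tap water by stomach tube. Catheterized hourly up to 8 h with 4 mL/kg water orally each time; first 2 h urine served as control. Oral dosing after second catheterization. Pooled 1–6 h urine; Na⁺/K⁺ by flame photometry, Cl⁻ argentometrically.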
# Canis familiaris [4] = assay: Saluretic activity in the dog measured as concentration of Na+ in urinary excretion (2 animals/dose) at (dose 1.56 mg/Kg, perorally); type: functional, Canis lupus familiaris, Urine; summary of the method: as §1
# Canis familiaris [5] = assay: Diuretic activity in the dog (2 animals/dose) at (dose 0.1 mg/Kg), when administered perorally; type: functional, Canis lupus familiaris, Urine
# Summary of the method: (§2)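 Trained male beagles, fasted 24 h with tap water ad libitum. Bladder emptied by catheter, then 20 mL/kg tap water by stomach tube, with 4 mL/kg water at each hourly catheterization up to 8 h. The first 2 h of urine served as control. Oral dosing came after the second catheterization, and 1–6 h urine was pooled. Na⁺ and K⁺ were measured by flame photometry, Cl⁻ argentometrically, in mequiv/kg.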
# Canis familiaris [6] = assay: Diuretic activity in the dog (2 animals/dose) at (dose 0.4 mg/Kg), when administered perorally; type: functional, Canis lupus familiaris, Urine; summary of the method: as §2
# Canis familiaris [7] = assay: Diuretic activity in the dog (2 animals/dose) at (dose 1.56 mg/Kg), when administered perorally; type: functional, Canis lupus familiaris, Urine; summary of the method: as §2
# Canis familiaris [8] = assay: Saluretic activity in the dog measured as concentration of K+ in urinary excretion (2 animals/dose) at (dose 0.1 mg/Kg, perorally); type: functional, Canis lupus familiaris, Urine
# Summary of the method: (§3)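 Male beagles trained to the procedures, food withdrawn 24 h before, tap water ad libitum. Bladder emptied by catheter, then 20 mL/kg tap water by stomach tube, plus 4 mL/kg orally at each hourly catheterization up to 8 h. The first 2 h of urine served as control. Compound given orally after the second catheterization. Urine from 1–6 h post-dose pooled; Na⁺ and K⁺ by flame photometry, Cl⁻ argentometrically, in mequiv/kg.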
# Canis familiaris [9] = assay: Saluretic activity in the dog measured as concentration of K+ in urinary excretion (2 animals/dose) at (dose 0.4 mg/Kg, perorally); type: functional, Canis lupus familiaris, Urine; summary of the method: as §3
# Canis familiaris [10] = assay: Saluretic activity in the dog measured as concentration of K+ in urinary excretion (2 animals/dose) at (dose 1.56 mg/Kg, perorally); type: functional, Canis lupus familiaris, Urine; summary of the method: as §3
# Canis familiaris [11] = assay: Saluretic activity in the dog measured as concentration of Cl - in urinary excretion (2 animals/dose) at (dose 0.1 mg/Kg, perorally); type: functional, Canis lupus familiaris, Urine; summary of the method: as §3
# Canis familiaris [12] = assay: Saluretic activity in the dog measured as concentration of Cl - in urinary excretion (2 animals/dose) at (dose 1.56 mg/Kg, perorally); type: functional, Canis lupus familiaris, Urine; summary of the method: as §3
# Canis familiaris [13] = assay: Saluretic activity in the dog measured as concentration of Cl - in urinary excretion (2 animals/dose) at (dose 12.5 mg/Kg, perorally); type: functional, Canis lupus familiaris, Urine; summary of the method: as §3
# Canis familiaris [14] = assay: Saluretic activity in the dog measured as concentration of Cl - in urinary excretion (2 animals/dose) at (dose 0.4 mg/Kg, perorally); type: functional, Canis lupus familiaris, Urine; summary of the method: as §3
# Canis familiaris [15] = assay: Urinary excretion collected at 1-24 hr time after oral administration in dog (four animals per dose) at dose 0.39 mg/kg.; type: functional, Canis lupus familiaris, Urine
# Summary of the method: (§4)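 Trained male beagles, four per dose, fasted 24 h with tap water ad libitum. After bladder emptying, given 20 mL/kg tap water by stomach tube, then 4 mL/kg at each hourly catheterization; 2 h control collection, then oral dosing. Urine volume and Na⁺ (flame photometry) reported for 1–6, 7–24 and 1–24 h post-dose periods.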
# Canis familiaris [16] = assay: Urinary excretion collected at 1-24 hr time after oral administration in dog (four animals per dose) at dose 6.25 mg/kg.; type: functional, Canis lupus familiaris, Urine; summary of the method: as §4
# Canis familiaris [17] = assay: sodium excretion collected at 1-24 h time after oral administration in dog (four animals per dose) at dose 6.25 mg/kg.; type: functional, Canis lupus familiaris; summary of the method: as §4
# Canis familiaris [18] = assay: sodium excretion collected at 1-6 hr time after oral administration in dog (four animals per dose) at dose 6.25 mg/kg.; type: functional, Canis lupus familiaris; summary of the method: as §4
# Rattus norvegicus [19] = species: Rattus norvegicus; assay: Diuretic activity in the rats, determined by a modified Lipschitz test; type: functional, Urine
# Summary of the method: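 Modified Lipschitz test: rats deprived of water 24 h, grouped in threes of similar weight in diuresis funnels. Oral dose of 50 mg/kg, suspended in 2% starch solution, by stomach tube.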
# Rattus norvegicus [20] = species: Rattus norvegicus; assay: Saluretic activity in the rat measured as concentration of chloride in urine; type: functional
# Summary of the method: (§5)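 Rats deprived of food 24 h, water ad libitum, dosed 50 mg/kg by stomach tube as suspension in 2% starch, no extra water load. Groups of three in diuresis funnels; urine over first 5 h collected. Na⁺ and K⁺ by flame photometry, Cl⁻ argentometrically; expressed as mequiv/kg.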
# Rattus norvegicus [21] = species: Rattus norvegicus; assay: Saluretic activity in the rat measured as concentration of K+ in urine; type: functional; summary of the method: as §5
# [22] = It is the ratio, measured as saluretic activity in the dog as concentration of Cl- in urinary excretion (dose 0.4 mg/Kg, perorally) to that of (Na++K+); type: functional, Urine; summary of the method: as §2
# [23] = It is the ratio, measured as saluretic activity in the dog as concentration of Cl- in urinary excretion (dose 0.1 mg/Kg, perorally) to that of (Na+)+(K+); type: functional, Urine; summary of the method: as §2
# [24] = It is the ratio, measured as saluretic activity in the dog as concentration of Cl- in urinary excretion (dose 1.56 mg/Kg, perorally) to that of (Na+)+K+); type: functional, Urine; summary of the method: as §2
# [25] = It is the ratio, measured as saluretic activity in the dog as concentration of Na+ in urinary excretion (dose 0.1 mg/Kg, perorally) to that of K; type: functional, Urine; summary of the method: as §2
# [26] = It is the ratio, measured as saluretic activity in the dog as concentration of Na+ in urinary excretion (dose 0.4 mg/Kg, perorally) to that of K; type: functional, Urine; summary of the method: as §2
# Rattus norvegicus [27] = species: Rattus norvegicus; assay: Saluretic activity in the rat measured as concentration of Na+ in urine; type: functional; summary of the method: as §5
# [28] = Dissociation constant, pK1 was determined using sodium salt
# [29] = Dissociation constant, pK2 was determined using sodium salt
# Canis familiaris [30] = assay: sodium excretion collected at 1-6 hr time after oral administration in dog (four animals per dose) dosed at 0.39 mg/kg.; type: functional, Canis lupus familiaris; summary of the method: as §4
# Canis familiaris [31] = assay: sodium excretion collected at 1-6 hr time after oral administration in dog (four animals per dose) dosed at 3.12 mg/kg.; type: functional, Canis lupus familiaris; summary of the method: as §4
# Canis familiaris [32] = assay: urinary excretion collected at 1-24 hr time after oral administration in dog (four animals per dose) dosed at 3.12 mg/kg.; type: functional, Canis lupus familiaris, Urine
# Summary of the method: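 Trained male beagles, four per dose, fasted 24 h with tap water ad libitum. The bladder was emptied by catheter, then 20 mL/kg tap water was given by stomach tube. Dogs were catheterized hourly with 4 mL/kg water orally each time, and the first 2 h served as control. Compound was given orally after the second catheterization. Urine volume and flame-photometric Na⁺ were measured over 1-6, 7-24 and 1-24 h.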
Compound,Partition coefficient [1],Solubility [2],Saluretic activity (Canis familiaris [3]),Saluretic activity (Canis familiaris [4]),Diuretic activity (Canis familiaris [5]),Diuretic activity (Canis familiaris [6]),Diuretic activity (Canis familiaris [7]),Saluretic activity (Canis familiaris [8]),Saluretic activity (Canis familiaris [9]),Saldiuretic activity (Canis familiaris [11]),Saldiuretic activity (Canis familiaris [12]),Saldiuretic activity (Canis familiaris [14]),Diuretic activity (Rattus norvegicus [19]),Saluretic activity (Rattus norvegicus [20]),Saluretic activity (Rattus norvegicus [21]),Ratio [23],Ratio [25],Ratio [26],Saluretic activity (Rattus norvegicus [27]),pKa [28],further results
NS(=O)(=O)c1cc(S(=O)(=O)[O-])c(NCc2ccco2)cc1Oc1ccccc1.[Na+],0.12,20%,1.19 m equiv 6hr-1 kg-1,4.89 m equiv 6hr-1 kg-1,30 ml kg-1 6hr-1,36.4 ml kg-1 6hr-1,71.4 ml kg-1 6hr-1,0.15 m equiv 6hr-1 kg-1,0.34 m equiv 6hr-1 kg-1,0.27 m equiv 6hr-1 kg-1,5.47 m equiv 6hr-1 kg-1,1.65 m equiv 6hr-1 kg-1,4.1 mL/kg,9.6 m equiv 5hr-1 kg-1,2.1 m equiv 5hr-1 kg-1,0.8,1.2,3.5,7 m equiv 5hr-1 kg-1,0.5,Saluretic activity (Canis familiaris [10]): 1 m equiv 6hr-1 kg-1; Saldiuretic activity (Canis familiaris [13]): 7.13 m equiv 6hr-1 kg-1; Urinary excretion (Canis familiaris [15]): 50.9 mL/kg; Urinary excretion (Canis familiaris [16]): 111.1 mL/kg; Na+ excretion (Canis familiaris [17]): 8.55 mequiv kg-1; Na+ excretion (Canis familiaris [18]): 6.52 mequiv kg-1; Ratio [22]: 1.1; Ratio [24]: 0.95; pKa [29]: 10.2
CN(c1ccccc1)c1cc(NCc2ccco2)c(S(=O)(=O)[O-])cc1S(N)(=O)=O.[Na+],0.28,4%,3.08 m equiv 6hr-1 kg-1,5.74 m equiv 6hr-1 kg-1,54.3 ml kg-1 6hr-1,75.3 ml kg-1 6hr-1,69.4 ml kg-1 6hr-1,0.72 m equiv 6hr-1 kg-1,1.28 m equiv 6hr-1 kg-1,3.99 m equiv 6hr-1 kg-1,6.79 m equiv 6hr-1 kg-1,6.34 m equiv 6hr-1 kg-1,4.6 mL/kg,9.4 m equiv 5hr-1 kg-1,2.4 m equiv 5hr-1 kg-1,1.1,4.3,4.1,8.2 m equiv 5hr-1 kg-1,1,Saldiuretic activity (Canis familiaris [10]): 1.17 m equiv 6hr-1 kg-1; Na+ excretion (Canis familiaris [30]): 5.26 mequiv kg-1; Na+ excretion (Canis familiaris [31]): 4.39 mequiv kg-1; Urinary excretion (Canis familiaris [32]): 102 mL/kg; pKa [29]: 10.5
